Measurements from ChEMBL document CHEMBL2331294, “Anti-inflammatory diterpenoids from Croton tonkinensis” (J Nat Prod, 2013).

How the values were obtained:
[1] = Antiinflammatory activity in FMLP/CB activated human neutrophils assessed as inhibition of elastase release; type: functional, cell-based, Neutrophil
Procedure, shortened: (§1)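 Neutrophils from healthy donor blood (dextran sedimentation, Ficoll 1.077 g/mL, hypotonic lysis), held in Ca2+-free HBSS pH 7.4 at 4 °C. Cells (6 × 10^5/mL) with MeO-Suc-Ala-Ala-Pro-Val-p-nitroanilide 100 μM, equilibrated 37 °C 2 min, drug or 0.1% DMSO 5 min, then 100 nM FMLP plus 0.5 μg/mL cytochalasin B. A405 monitored continuously; expressed relative to drug-free activated control; n = 3−4.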

[2] = Antiinflammatory activity in FMLP/CB activated human neutrophils assessed as inhibition of superoxide generation by ferricytochrome c reduction based spectrophotometry; type: functional, cell-based, Neutrophil
Procedure, shortened: (§2)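 Human donor neutrophils (6 × 10^5 cells/mL) with 0.5 mg/mL ferricytochrome c and 1 mM Ca2+, equilibrated 37 °C 2 min, then drug or 0.1% DMSO vehicle 5 min. Activated with 100 nM FMLP after 1 μg/mL cytochalasin B preincubation, 3 min. A550 followed continuously with stirring. Superoxide from SOD (100 U/mL)-inhibitable difference, ε = 21.1/mM/10 mm; n = 3−4.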

[3] = Antiinflammatory activity in FMLP/CB activated human neutrophils assessed as inhibition of elastase release at 10 uM; type: functional; settings: Neutrophil; procedure, shortened: as §1
[4] = Antiinflammatory activity in FMLP/CB activated human neutrophils assessed as inhibition of superoxide generation at 10 uM by ferricytochrome c reduction based spectrophotometry; type: functional; settings: Neutrophil; procedure, shortened: as §2
[5] = Homo sapiens, Neutrophil, read-out: IC50

Row | Structure (SMILES) | IC50 [1, 5] | IC50 [2, 5] | inhibition at 10 µM [3] | also measured
1 | C=C1C(=O)[C@@]23CC[C@H]4[C@@](C)(CCC[C@]4(C)C(=O)O)[C@@H]2CC[C@H]1C3 | 5.56 µM | 3.27 µM | – | –
2 | C=C1C(=O)[C@@]23CC[C@@H]4C(C)(C)CCC[C@@]4(C)[C@@H]2CC[C@H]1[C@H]3O | – | – | 3.64% | inhibition at 10 µM [4]: 33.6%
3 | C=C1C[C@@]23CC[C@H]4[C@@](C)(CCC[C@]4(C)C(=O)O)[C@@H]2[C@H](OC(C)=O)C[C@H]1C3 | 2.58 µM | 4.12 µM | – | –
4 | C=C1C[C@]23C[C@@H]1CC[C@H]2[C@]1(C)CCC[C@](C)(COC(C)=O)[C@H]1C[C@H]3O | – | – | – | IC50 ([1]; neutrophil): ND(Insoluble); IC50 ([2]; neutrophil): ND(Insoluble)
5 | C=C1C(=O)[C@@]23CC[C@@H]4[C@@](C)(CO)CCC[C@@]4(C)[C@@H]2CC[C@@H]1C3 | – | – | 18% | inhibition at 10 µM [4]: 29.9%
6 | CC(=O)OC[C@@]1(C)CCC[C@]2(C)[C@@H]1C[C@H](O)[C@@]13C[C@@H](CC[C@@H]21)[C@H](C)C3=O | – | – | -0.19% | inhibition at 10 µM [4]: 40.4%
7 | C=C1C(=O)[C@@]23[C@H](O)C[C@@H]4[C@@](C)(COC(C)=O)CCC[C@@]4(C)[C@@H]2CC[C@@H]1[C@H]3O | – | – | 20.1% | inhibition at 10 µM [4]: 19%
8 | C=C1C[C@]23C(=O)C[C@H]4C(C)(C)CCC[C@]4(C)[C@H]2CC[C@H]1[C@@H]3O [CROTONKININ A] | – | – | -9.32% | inhibition at 10 µM [4]: 1.65%
9 | CC(=O)O[C@@H]1C[C@@H]2C[C@@]3(C=C2C=O)CC[C@H]2[C@](C)(CO)CCC[C@]2(C)[C@@H]13 [CROTONKININ B] | 4.38 µM | 3.2 µM | – | –
10 | CC(=O)O[C@H]1C[C@@H]2C[C@]3(C=C2C=O)CC[C@H]2[C@@](C)(CCC[C@]2(C)C(=O)O)[C@H]13 [CROTONKININ C] | – | 4.96 µM | 41.8% | –
11 | CC(=O)OC[C@@]1(C)CCC[C@]2(C)[C@@H]1CC[C@]13C=C(C(=O)O)[C@H](C[C@H](OC(C)=O)[C@H]12)C3 [CROTONKININ D] | – | 2.93 µM | 20.3% | –
12 | C=C1C(=O)[C@@]23CC[C@@H]4[C@@](C)(COC(C)=O)CCC[C@@]4(C)[C@@H]2[C@@H](OC(C)=O)C[C@@H]1C3 [CROTONKININ E] | 4.66 µM | 3.11 µM | – | –
13 | CC(=O)OC[C@@]1(C)CCC[C@]2(C)[C@@H]1CC[C@@]13C[C@@H](C[C@H](O)[C@H]12)C(C)(O)C3 (stereo partly specified) [CROTONKININ H] | – | – | 23.3% | inhibition at 10 µM [4]: -10.9%
14 | CC(=O)OC[C@@]1(C)CCC[C@]2(C)[C@@H]1CC[C@]13CC(=O)[C@H](C[C@H](OC(C)=O)[C@H]12)C3 [CROTONKININ J] | – | 4.76 µM | 48.8% | –
15 | c1ccc2c(c1)[I+]c1ccccc1-2 [DIPHENYLENEIODONIUM] | – | 0.93 µM | – | –

More lines, main results first:

Row | IC50 [1, 5] | IC50 [2, 5] | Structure (SMILES) | inhibition at 10 µM [3] | also measured
16 | 2.36 µM | 1.12 µM | C=C1C(=O)[C@@]23[C@H](O)C[C@@H]4C(C)(C)CCC[C@@]4(C)[C@@H]2CC[C@H]1[C@H]3OC(C)=O | – | –
17 | – | 3.95 µM | C=C1C(=O)[C@]23C[C@@H]1CC[C@H]2[C@]1(C)CCC[C@](C)(CO)[C@H]1C[C@@H]3O | 45.8% | –
18 | 2.23 µM | 1.74 µM | C=C1C(=O)[C@]23C[C@@H]1CC[C@H]2[C@]1(C)CCCC(C)(C)[C@H]1C[C@@H]3O | – | –
19 | 1.65 µM | 1.33 µM | C=C1C(=O)[C@]23C[C@@H]1C[C@@H](OC(C)=O)[C@H]2[C@]1(C)CCC[C@](C)(COC(C)=O)[C@H]1C[C@@H]3O | – | –
20 | 0.24 µM | 0.13 µM | C=C1C(=O)[C@@]23CC[C@@H]4[C@@](C)(COC(C)=O)CCC[C@@]4(C)[C@@H]2CC[C@@H]1C3 | – | –
21 | 2.48 µM | 1.94 µM | C=C1C(=O)[C@@]23[C@H](O)C[C@@H]4C(C)(C)CC[C@@H](OC(C)=O)[C@@]4(C)[C@@H]2CC[C@@H]1[C@H]3O | – | –
22 | 2.64 µM | 1.55 µM | C=C1C(=O)[C@]23C[C@H]1CC[C@H]2[C@]1(C)CCC[C@](C)(COC(C)=O)[C@H]1C[C@H]3O | – | –
23 | 3.22 µM | 1.96 µM | C=C1C(=O)[C@@]23[C@H](O)C[C@@H]4C(C)(C)CCC[C@@]4(C)[C@@H]2CC[C@@H]1[C@H]3O | – | –
24 | 1.63 µM | 2.06 µM | C=C1C(=O)[C@@]23[C@@H]4CC5=C(C(=O)CC5(C)C)[C@@](C)(O4)[C@@H]2CC[C@@H]1[C@H]3O [CROTONKINENSIN A] | – | –
25 | 4.44 µM | 2.88 µM | C=C1C(=O)[C@]23C[C@H]1CC[C@H]2[C@]1(C)CCC[C@](C)(COC(C)=O)[C@H]1C[C@H]3OC(C)=O [CROTONKININ F] | – | –
26 | – | 4.29 µM | COCC1C(=O)[C@]23C[C@H]1CC[C@H]2[C@]1(C)CCC[C@](C)(COC(C)=O)[C@H]1C[C@H]3O (stereo partly specified) [CROTONKININ G] | 11.1% | –
